Results taken from PubChem BioAssay AID561 (The Scripps Research Institute Molecular Screening Center, 2006).
Out of some 65,000 compounds screened, about 280 (0.43%) were called active.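 The calls were made as follows: active = inhibition above the mean of all tested compounds plus 3 SD (cut at about 52% in these data); inactive = the rest.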 The entries come from a sample that favours actives as a whole.

The molecules below were run against Nuclear receptor ROR-alpha (Homo sapiens) (UniProt P35398) (assay: suppression of basal RORA-driven reporter transcription – cell-based, luminescence, primary screen (AID 561)). Details: CHO-K1 Gal4-RORA LBD luciferase reporter, at 10 µM, active compounds read high.
How it was run: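 Test system – CHO-K1 Gal4-RORA LBD luciferase reporter cells · Schedule – 20 h at 37 °C · Signal – luminescence from basal luciferase reporter expression · Measure – percent inhibition of basal reporter luminescence, control-normalized · Control set – -RORA mock-transfected DMSO wells 100%, +RORA DMSO wells 0%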

Sequence of Nuclear receptor ROR-alpha (Homo sapiens) (P35398 whole entry, looked up, the tested form may be a part): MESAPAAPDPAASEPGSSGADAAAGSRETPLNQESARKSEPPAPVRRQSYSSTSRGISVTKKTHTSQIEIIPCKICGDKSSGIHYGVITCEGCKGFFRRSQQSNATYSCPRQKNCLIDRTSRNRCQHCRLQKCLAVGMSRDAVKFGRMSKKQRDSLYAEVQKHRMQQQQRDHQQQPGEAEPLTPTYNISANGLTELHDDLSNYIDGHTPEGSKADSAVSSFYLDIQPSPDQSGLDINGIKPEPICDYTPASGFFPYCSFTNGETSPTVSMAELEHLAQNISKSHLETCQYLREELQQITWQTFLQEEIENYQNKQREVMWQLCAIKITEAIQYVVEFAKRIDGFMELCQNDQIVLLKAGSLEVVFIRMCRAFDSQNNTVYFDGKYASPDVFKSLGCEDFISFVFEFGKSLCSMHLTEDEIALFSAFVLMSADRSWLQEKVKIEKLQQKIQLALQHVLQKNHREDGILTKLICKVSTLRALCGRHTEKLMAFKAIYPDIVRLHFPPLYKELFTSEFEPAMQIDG

Row | SMILES | inhibition
1 | COc1ccc(-c2nc(-c3ccccc3)no2)c(OC)c1 | 78.4% (active)
2 | O=C(Nc1cccnc1)c1noc2c1CCCCC2 | 19.3% (inactive)
3 | CCS(=O)(=O)N1CCCC(C(=O)NCCCN(C)Cc2ccccc2)C1 (stereo not given) | -3.1% (inactive)
4 | CC[C@]1(O)CC2CN(CCc3c([nH]c4ccccc34)[C@@](C(=O)OC)(c3cc4c(cc3OC)N(C=O)[C@H]3[C@@](O)(C(=O)OC)[C@H](OC(C)=O)[C@]5(CC)C=CCN6CC[C@]43[C@@H]65)C2)C1 (stereo not given in full) | 54% (active)
5 | O=C(Cc1ccccc1)n1nc(-c2ccccc2)nc1NCc1ccco1 | -8% (inactive)
6 | Fc1c(F)c(C(F)(F)F)c(F)c(F)c1N1CCN(c2ccc3nnc(C(F)(F)F)n3n2)CC1 | 6.9% (inactive)
7 | CCCOC(=O)c1[nH]c2c(c1C)C(=O)CC(c1cc(OC)c(OC)c(OC)c1)C2 (stereo not given) | 61.1% (active)
8 | CC1CCC(NC(=O)c2ccc(N3CCCC3=O)cc2)CC1 (stereo not given) | -61.7% (inactive)
9 | C(=C\c1ccccc1)/CSc1nnc(-c2cccnc2)n1Cc1ccco1 | -2.8% (inactive)
10 | Cc1nc2nc(COc3ccccc3)[nH]n2c(=O)c1C | -0.2% (inactive)
11 | COc1ccc(OCc2cccc(C(=O)N3CCCC3)c2)cc1 | -8.9% (inactive)
12 | O=C(O)CCC(=O)NCc1ccc2[nH]c3c(c2c1)CCCC3 | 11.8% (inactive)
13 | O=C(OC1CCOC1=O)c1ccc(-c2nc3ccccc3s2)s1 (stereo not given) | 60.6% (active)
14 | O=C(NCCN1CCOCC1)c1ccc2c(c1)ncn2C1CCCC1 | -3.7% (inactive)
15 | O=C1C(C=NCC2CCCO2)=C(O)c2ccccc21 (stereo not given) | -48.7% (inactive)
16 | CCCCOc1ccc(-c2ncc(C(=O)OCC)c(N)n2)cc1 | -59.3% (inactive)
17 | CC(=O)Nc1ccc(-c2nn3c(C)nnc3s2)cc1C | 10.7% (inactive)
18 | CN1CCCC(OC(=O)COc2ccc(Br)cc2)C1 (stereo not given) | -27% (inactive)
19 | O=C1c2ccccc2C(=O)N1c1ccccc1S(=O)C(F)(F)F (stereo not given) | -6.1% (inactive)
20 | COc1ccccc1-c1cc(C(=O)N2CCCCC2)no1 | -56.5% (inactive)
21 | CCOC(=O)N1CCN(C(=O)C2CCN(c3ncnc4c3sc3cccc(F)c34)CC2)CC1 | 75.2% (active)
22 | COc1ccc(-n2c(SC)nc(O)cc2=O)cc1 | 8.5% (inactive)

Row | SMILES | inhibition
23 | Cc1ccc(Oc2nc3ccccc3n3c(C)nnc23)cc1 | -9.5% (inactive)
24 | COc1ccc(N2CCN(C(=O)CSc3nc4cc(OC)c(OC)cc4cc3C#N)CC2)cc1 | 8.5% (inactive)
25 | CN(C)c1cc(N)c2ccccc2n1 (tested in a mixture with another compound) | -3.2% (inactive)
26 | O=C(Cn1c(-c2cncs2)nc2ccccc21)NC1CCCC1 | 19.7% (inactive)
27 | COc1cc(OC)c(C(=O)Nc2ccc(N(C)C)cc2)cc1OC | -58.1% (inactive)
28 | CC(C)n1c(SCC(=O)Nc2ccccc2N2CCCCC2)nc2c1c(=O)n(C)c(=O)n2C | 18.7% (inactive)
29 | CC(C)OC(=O)C(C#N)c1nc2ccccc2nc1N1CCN(Cc2ccccc2)CC1 (stereo not given) | -19.7% (inactive)
30 | O=C(Nc1cccc(Cl)c1)OCc1ccccn1 | -69.9% (inactive)
31 | COc1ccc(C(=O)Nc2nncs2)c(OC)c1 | -62.9% (inactive)
32 | c1coc(CNc2ncnc3ccccc23)c1 | 66.3% (active)
33 | Cn1nnc2cc(C(=O)NCCC3=CCCCC3)ccc21 | -18% (inactive)
34 | NC(=O)CSC1=Nc2ccccc2C2=NC(CCC(=O)NCc3ccc(F)cc3)C(=O)N12 (stereo not given) | 17.5% (inactive)
35 | Cc1ccc(S(=O)(=O)Nc2ccc3ncccc3c2)cc1 | 56.7% (active)
36 | COc1ccc(OC)c(CN2C(=O)CCC2(C)C(=O)NC2CCCCCC2)c1 (stereo not given) | 5.2% (inactive)
37 | Cc1ccc(Cn2nnc3c(=O)n(CC(=O)N4CCCCC4)cnc32)cc1 | 19.7% (inactive)
38 | c1c2c(cc3sc(N4CCCCC4)nc13)OCCO2 | 75.4% (active)
39 | CC(=O)Nc1cccc(-c2cnc3ccccc3n2)c1 | -72.9% (inactive)
40 | CC(=O)NC(Cc1ccc(F)cc1)C(=O)O (stereo not given) | 4.4% (inactive)
41 | CC(C)c1ccc(NC(=O)NC2CCCCC2)cc1 | -85.1% (inactive)
42 | Cc1ccc(Cn2ccc(NC(=O)C3C4CCC(C4)C3C(=O)O)n2)cc1 (stereo not given) | -14.2% (inactive)
43 | c1ccc(Nc2nc(-c3ccncc3)cs2)nc1 | -50.9% (inactive)
44 | Cc1cc(Cl)c(S(=O)(=O)Nc2ccc3c(c2)OCCO3)cc1OCC(N)=O | 22.5% (inactive)

Row | SMILES | inhibition
45 | CC(C)(C)c1ccc(C(=O)CSc2ncn[nH]2)cc1 | -54.2% (inactive)
46 | COc1cc(C(=O)Nc2oc(-c3ccccc3)c(-c3ccccc3)c2C#N)cc(OC)c1OC | -14.1% (inactive)
47 | COc1ccccc1CNC(=O)CCCNS(=O)(=O)c1cccc2nsnc12 | 12.8% (inactive)
48 | O=c1oc2cc(O)ccc2cc1-c1ccc(F)cc1 | -61.8% (inactive)
49 | CC1CCCN(Cc2nc3c(c(=O)n(C)c(=O)n3C)n2CC(=O)c2ccccc2)C1 (stereo not given) | -31.2% (inactive)
50 | CCOC(=O)Cc1c(C)nc2c(C#N)c(C)nn2c1C | -2.8% (inactive)
51 | CNC(=O)CSc1nnnn1-c1ccc(C)cc1C | 14% (inactive)
52 | COc1ccc(OC)c(CNC(=O)C2CCCN(c3nc4ccccc4o3)C2)c1 (stereo not given) | 33.3% (inactive)
53 | O=C(CCSc1ccccc1)NCCSc1ccccn1 | -13.3% (inactive)
54 | CCCOc1ccccc1C(=O)NCCCC(=O)O | 16.7% (inactive)
55 | O=C(c1cc(-c2cccs2)on1)N1CCCCC1 | -63.4% (inactive)
56 | COc1ccccc1C(=O)C(O)c1ccccc1OC (stereo not given) | -19.7% (inactive)
57 | CCOC(=O)/C=c1\s/c(=C\c2ccccc2OC)c(=O)n1CC(=O)N1CCOCC1 | 3.7% (inactive)
58 | O=C1c2oc3ccccc3c(=O)c2C(c2cccc(O)c2)N1c1ccccn1 (stereo not given) | -9.5% (inactive)
59 | Cc1ccc(CNC(=O)C2CCCN(S(C)(=O)=O)C2)cc1 (stereo not given) | -3.7% (inactive)
60 | C=CCn1c(C(C)NC(=O)CC)nc2ccccc21 (stereo not given) | -12.3% (inactive)
61 | COC(=O)Nc1ncc(CN2C(=O)c3ccccc3C2=O)s1 | 19.5% (inactive)
62 | COc1ccc(C(=O)CSc2nnc(COc3ccccc3)n2Cc2ccco2)cc1 | -7.7% (inactive)
63 | CCCN(c1ccc(C(C)C)cc1)S(=O)(=O)c1c(C)[nH]c(=O)[nH]c1=O | -10.6% (inactive)
64 | COc1ccc(-n2ncc3c(N4CCCc5ccccc54)ncnc32)cc1 | -50.2% (inactive)
65 | CCc1c(C)sc(NC(=O)c2ccc(Br)o2)c1C(=O)OC | 3.7% (inactive)
